Assay results pooled from the literature.

CCN1CCN(Cc2ccc(NC(=O)c3ccc(C)c(NC(=O)c4cncc(-c5cccs5)c4)c3)cc2C(F)(F)F)CC1 — Cmax (mouse, plasma; intraperitoneal, 15 mg/kg, single dose): 582 ng/mL
Cc1ccc(C(=O)Nc2ccc(CN3CCN(C)CC3)c(C(F)(F)F)c2)cc1C#Cc1cnc2[nH]ncc2c1 — Vd/F (human, plasma; oral, 40 mg, single dose, healthy volunteers): 5370 L
NC(=S)NN=Cc1ncccc1N — Vd/F (human, plasma; oral, 100 mg): 205 L
CC(=O)O[C@@]12CO[C@@H]1C[C@H](O)[C@@]1(C)C(=O)[C@H](O)C3=C(C)[C@@H](OC(=O)[C@H](O)[C@@H](NC(=O)OC(C)(C)C)c4ccccc4)C[C@@](O)([C@@H](OC(=O)c4ccccc4)[C@H]21)C3(C)C — Cmax (male Kunming mouse, liver; oral, 20 mg/kg): 18.9 ng/g
Nc1ncn([C@H]2C[C@H](O)[C@@H](CO)O2)c(=O)n1 — Cmax (female C57BL/6 mouse, plasma; intravenous, 0.4 mg/kg): 319 ng/mL
Cn1cc(Nc2nc(N)nc(-c3cccc(-n4ccc5cc(C6CC6)cc(F)c5c4=O)c3CO)n2)cn1 — Vd/F (human, plasma; oral, 300 mg, single dose, fasted): 422 L
Cl.[2H]C([2H])([2H])CC(=O)c1cnc(NC(=O)C2CC2)cc1Nc1cccc(-c2ncn(C([2H])([2H])[2H])n2)c1OC — Vd/F (human, plasma; oral, 20 mg, multiple doses, once daily, fasted): 240 L
C=CS(=O)(=O)c1ccc(Nc2nc(OCC3CCCCC3)c3nc[nH]c3n2)cc1 — Cmax (male BALB/c mouse, plasma; intravenous, 20 mg/kg, single dose): 534 ng/mL
CC[C@H](C)CCCCC(=O)N[C@@H](CCN)C(=O)N[C@H](C(=O)N[C@@H](CCN)C(=O)N[C@H]1CCNC(=O)[C@H]([C@@H](C)O)NC(=O)[C@H](CCN)NC(=O)[C@H](CCN)NC(=O)[C@H](CC(C)C)NC(=O)[C@@H](Cc2ccccc2)NC(=O)[C@H](CCN)NC1=O)[C@@H](C)O — Vd (human, plasma; intravenous, 0.75 mg/kg, single dose, infusion): 20.2 L
CNC(=O)n1ccc2cc(Oc3ccnc(NC(=O)c4ccc(C5CCN(CCO)CC5)cc4)c3)c(OCCOC)cc21 — Vd/F (human, plasma; oral, 35 mg, single dose, fed, healthy volunteers): 14300 L
